Experimental data from ChEMBL document CHEMBL4513216, “Probing the Open Global Health Chemical Diversity Library for Multistage-Active Starting Points for Next-Generation Antimalarials” (ACS Infect Dis, 2020).

experiment: Toxicity liver stage against HepG2, at 10uM; assay type: cell-based; set-up: test concentration 10 uM, cell line HepG2-A16-CD81EGFP; details: human, HepG2-A16-CD81EGFP cells; read-out: INHIBITION
Procedure, shortened: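 Uninfected HepG2-A16-CD81EGFP cells, 3 × 10^3 per well, 1536-well, plated on prespotted compound at 10 μM final, parasite-free screening media added to match infected plates; puromycin 10 μM positive, DMSO 0.5% negative; run in parallel with 48 h PbLuc assay at 37 °C, 5% CO2; viability by CellTiter-Glo luminescence, normalized to controls.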

SMILES	cytotoxicity at 10 µM
Cc1csc([C@H]2C[C@@H]3CCN(C(=O)c4cnccn4)C[C@H]3O2)n1	1.07%
CCC(O)CN1CCN(C(=O)c2ccn(-c3cccc(F)c3)n2)CC1 (stereo not drawn)	-1.65%
CCC1CN(C)c2ccccc2CN1C(=O)Nc1ccc(C)cc1 (stereo not drawn)	4.01%
Cc1nc(CN2CCC2(CCCc2ccccn2)C(=O)N(C)C)co1 (stereo not drawn)	11.4%
Cc1ccc(CN2CCC(F)(F)C3(CCN(c4cnccn4)C3)C2)o1 (stereo not drawn)	-3.71%
Cc1cc(N2CCCC(OC(=O)CCN3CCCC3=O)C2)nc(C)n1 (stereo not drawn)	2.58%
CCOC(=O)C1(O)CCN(C(=O)Nc2ccc(CC)cc2)CC1	-130%
CCN(Cc1nc(C)no1)C(=O)C1CC(=O)N(Cc2cccnc2)C1 (stereo not drawn)	4.03%
Cc1ccc(-c2cc(CS(=O)(=O)NC3CCCNC3=O)on2)cc1 (stereo not drawn)	-172%
CC(C)N1CCO[C@H]2CN(C(=O)c3ccncc3)C[C@H]21	-74.3%
Cc1nn(C)c(N2CCOCC2)c1CNC1CCOc2ccccc21 (stereo not drawn)	-7.44%
Cn1cc(-c2nc(CN3CCc4c(ncn4C4CC4)C3)cs2)cn1	-17.6%
Cc1nc(CCNC(=O)C2CC(=O)N(C(C)(C)C)C2)sc1Cl (stereo not drawn)	16.8%
CCn1c(CN(C)C(=O)c2ccc(N(C)C)nc2)nc2ccccc21	0.0894%
O=C(CSc1nnc(N2CCOCC2)s1)NC(=O)Nc1ccccc1	4.44%
Cc1cc(N2CCC3(CCC(=O)N(CCO)C3)CC2)nc(N(C)C)n1	-4.78%
Cc1nnc2ccc(N3CCC(C(=O)Nc4nccs4)CC3)nn12	3.89%
Cc1cc(C)n(CC2CCCCN2Cc2cscn2)n1 (stereo not drawn)	1.78%
CS(=O)(=O)N1CCO[C@H]2[C@@H](Oc3ncccc3F)CC[C@@H]21	-2.54%
Cc1occc1C(=O)N1C[C@@H]2OCCN(c3ncccn3)[C@@H]2C1	7.34%
CCN(CC)CCn1c(NC(=O)c2scnc2C)nc2ccccc21	-27.5%
Cc1nnc2n1CCN(C(=O)c1cc(Br)c[nH]1)C2	-10.7%

SMILES	cytotoxicity at 10 µM
COc1ccccc1Oc1ncccc1CNC(=O)[C@@H](N)[C@@H](C)O	-6.29%
c1cc(C2CCN(C3CCCCC3)C2)n[nH]1 (stereo not drawn)	1.65%
CCS(=O)(=O)N1CCc2ncnc(C)c2CC1	-0.0192%
CS(=O)(=O)N1CCc2[nH]cnc2C12CCN(C(=O)c1ccccc1)CC2	-2.66%
Cc1cccc(CN2CCc3c(CNC(=O)CC#N)nn(C)c3C2)n1	4.89%
COc1cccc(CN(Cc2ccco2)Cc2[nH]cnc2C)c1	3.77%
CC(C)c1cc(C2CCN(C(=O)Cn3cnnn3)CC2)[nH]n1	8.04%
COCCN1CCO[C@@H]2CN(C(=O)Cc3ccc(F)cc3)CC[C@@H]2C1	7.07%
Cc1cc(C)n(CC2CCCN2C(=O)c2cnc3n[nH]c(C)c3c2)n1 (stereo not drawn)	-2.61%
Cc1nc(CC(=O)N2CCOC(c3nc(C(C)(C)C)n[nH]3)C2)cs1 (stereo not drawn)	4.06%
COCC1CN(S(=O)(=O)N(C)C)Cc2cnn(CC3CCCC3)c21 (stereo not drawn)	12.4%
CC(O)(CNc1ccc(Cl)c(C#N)n1)c1ccsc1 (stereo not drawn)	3.39%
Cn1cc(CN2CC[C@@H]3[C@@H](CCC(=O)N3CC3CCNCC3)C2)cn1	1.73%
CCOc1c(Br)cc(CNC(C)c2nnc3n2CCC3)cc1OC (stereo not drawn)	-40.9%
COc1ccc(Cn2nnnc2SCC2CCCN(C)C2)cc1 (stereo not drawn)	-1.33%
Cc1noc(C)c1C(=O)N1CC[C@]2(C[C@@H](OCc3cccnc3)CO2)C1	-79.7%
CSCCC(=O)N1CCCC(c2nccn2Cc2ccncc2)C1 (stereo not drawn)	9.33%
Cc1cc(C)nc(N2CCN(C(=O)c3ccc(C4CCCO4)s3)CC2)n1 (stereo not drawn)	9.07%
Cc1c(F)cccc1NC(=O)N(C(C)CS(C)(=O)=O)C1CC1 (stereo not drawn)	8.29%
COc1ccc(N2CCN(C(=O)Cn3nc(C)c(Cl)c3C)CC2)cc1	1.58%
CCOCCN1CCN(CC(=O)NC2(C#N)CCCC2)CC1C (stereo not drawn)	5.33%
CC(C)c1ccc(OCCC(=O)N(C)CC(N)=O)cc1	6.77%

SMILES	cytotoxicity at 10 µM
COCC1COCCC12CCN(S(=O)(=O)c1ccccc1)CC2 (stereo not drawn)	0.242%
CN(C)S(=O)(=O)NCc1cccnc1Oc1ccc(F)cc1F	8.49%
CC=C(C)C(=O)NS(=O)(=O)c1ccc(Cl)cn1	7.04%
Cn1cc(-c2ncnc3c2CCN(CC2CCOC2)CC3)cn1 (stereo not drawn)	-112%
Cc1cc(N(C)C)nc(C2CCCN2)n1 (stereo not drawn)	-11.1%
Cc1ccc2cnn(CCC(=O)NCc3c(C)nn(C)c3C)c2c1	-8.19%
CC(=O)Nc1nc(C(=O)N2CCCC2c2noc(C3CC3)n2)cs1 (stereo not drawn)	-10.5%
O=C(CCC1CCN(C2Cc3ccccc3C2)CC1)NCC1CCCO1 (stereo not drawn)	7.36%
O=C1N(Cc2ccccc2)C[C@H]2CN(Cc3ccccc3Cl)CCN12	2.23%
Cc1ccnc(N2CCCC(c3nncn3C3CC3)C2)n1 (stereo not drawn)	-5.45%
Cc1cc(-c2ccc(=O)n(C3CCN(S(=O)(=O)N(C)C)CC3)n2)c(C)o1	6.54%
CC1(C(=O)N2CCOCC2)CN(Cc2ccccn2)CCO1 (stereo not drawn)	2.86%
Cc1nn(C)c2cnn(Cc3ccc(C(=O)N4CCN(C)CC4)o3)c12	14.3%
CC(=O)Nc1cnc(Oc2ccccc2F)nc1	-4.23%
CC1CCN(S(=O)(=O)N2Cc3ccccc3C[C@H]2C(N)=O)CC1	-6.64%
CCn1nc(C(C)C)cc1C(=O)N1CC(OCc2ccccc2F)C1	-4.62%
O=C(CCn1ccc2ccc(Br)cc21)NCc1ccc(C(=O)O)cc1	13.4%
Cc1ccc2nc(CN3CCCCC3CCN3CCOCC3)cn2c1 (stereo not drawn)	3.28%
NC1CCC(n2cc(C(=O)NC3COc4ccccc43)nn2)CC1 (stereo not drawn)	-4.8%
O=C([C@H]1CC[C@@H]2[C@@H](CCN2Cc2ccsc2)O1)N1CCOCC1	1.3%
CC(Cn1ccnc1)NC(=O)Cc1ccc2c(c1)OCCO2 (stereo not drawn)	-7.2%
CN(CC(=O)N1CCN(CC(C)(C)O)CC1)c1ccc(Cl)cn1	-2.87%

SMILES	cytotoxicity at 10 µM
O=S(=O)(c1ccccc1Cl)N1CCC2(CC1)OCCS2	-4.84%
COCCn1nc(C(=O)N(C)Cc2cnn(C)c2)ccc1=O	-2.44%
Cc1ccc(Cl)c2ccc(NC(CO)CO)nc12	-12.1%
COc1ccc(C(O)CNC(=O)NCc2nc(C)cs2)cc1 (stereo not drawn)	-3.54%
NC(=O)Cn1ccnc1C1CCCN(Cc2cccc(Cl)c2F)C1 (stereo not drawn)	7.81%
CN1CCC(c2n[nH]c(=O)n2CC2CCCCC2)CC1	-45.2%
CC(C)CC(NCc1ccsc1)c1ccccn1 (stereo not drawn)	-2.56%
O=C1NC2(CCN(Cc3cccs3)CC2)CC1c1ccncc1 (stereo not drawn)	1.2%
COCCOc1ccnc(-c2noc([C@@H]3CCCN3CC(C)C)n2)c1	-8.64%
COCCC(Cc1cccc(Br)c1)C(=O)N(C)C (stereo not drawn)	13%
CC(C)(O)CCc1ccc(C(=O)N2Cc3cnn(CCO)c3C2)cc1	2.69%
O=C(NCc1cnc2n1CCN(c1ncc(F)cn1)CC2)C1CCC1	-0.881%
Cc1noc([C@H]2C[C@H]3OCC[C@H]3N(Cc3ccc4c(c3)OCO4)C2)n1	2.67%
COc1ccc(Cn2c(=O)n(C)c(=O)c3sccc32)cc1	24.2%
COc1ccccc1OC1CCN(Cc2cnc(N(C)C)nc2)CC1	-10.9%
Cc1ccc(C)c(C(=O)N2CCOC(CCN(C)C)C2)c1 (stereo not drawn)	-0.63%
CS(=O)(=O)CCN1CCC(Nc2c(Cl)cccc2C#N)CC1	2.22%
CN(Cc1ncnn1C)C(=O)CCCn1ccc2cc(Cl)ccc21	14.7%
O=C1CNc2ncnc(N3CCN(Cc4cccc(F)c4)CC3)c2N1	7.88%
CC1CN(C)CCN1C(=O)c1cccn1Cc1cccnc1 (stereo not drawn)	-13.5%
O=C1NCCN(C(=O)c2cn3ccsc3n2)C1Cc1ccccc1 (stereo not drawn)	-9.51%
Cc1csc2c(=O)n3c(nc12)CCN(C(=O)c1ccnn1C)CC3	-9.35%

SMILES	cytotoxicity at 10 µM
COc1cccc(C(=O)NS(=O)(=O)c2cccc(C#N)c2)c1	-6.12%
COCC1CCN(C(=O)c2cccc(S(=O)(=O)NC3CCCC3)c2)C1 (stereo not drawn)	10.8%
c1cnnc(N[C@@H]2CC[C@@H]3CN(Cc4ccc5[nH]ccc5c4)C[C@@H]32)c1	-7.81%
COc1cccc(CNC(=O)c2cc(C)nc(N3CCCCC3)n2)c1	20%
O=C(NCc1cccnc1-n1cncn1)c1cc(Cl)ccn1	-3.76%
O=S1(=O)NC(c2ccnc(N3CCCC3)n2)=Nc2ccccc21	12.8%
Nc1nc2c(c(N3CCCC3)n1)CCN(Cc1ccccn1)CC2	-35.3%
c1ccc(CN2C[C@H]3CC[C@@H](C2)N(Cc2nnc(C4CC4)o2)C3)cc1	-8.42%
CC(=O)N1CCN(c2ccccc2CNc2cc(F)cc(F)c2)CC1	3.7%
COc1ncnc2c1CCN(C(=O)NCc1cccc(F)c1)CC2	-7.27%
COCCNC(=O)NC(=O)CNc1c(F)cccc1N1CCCC1	-2.05%
Cc1n[nH]c2c1C(c1ccsc1)SCC(=O)N2 (stereo not drawn)	4.21%
CC(C)Cn1nc2ccc(S(=O)(=O)N3CCC(C)CC3)cn2c1=O	1.67%
COc1cccc(CN2CCCCCC2c2cccc(C)c2)c1O (stereo not drawn)	7.6%
O=C(NCC1(c2ccc(F)cc2)CCC1)N1CCC2(C1)OCCO2	2.58%
O=C(Cc1c(F)cccc1F)N1CCN(CC(=O)N2CCCC2)CC1	4.57%
Cc1cccc(Oc2nccnc2C2CCN(C(=O)C(C)(C)N)CC2)c1	-9.44%
COCC1Cn2nnc(-c3cnn(C)c3)c2CN1Cc1ccc(C)s1 (stereo not drawn)	-10.5%
CC(NC(=O)c1cc(N2CCNC2=O)ccc1F)c1ccc(F)cc1 (stereo not drawn)	5.89%
Cc1nc(C)n(CC2CCCN(Cc3cn4c(C)cccc4n3)C2)n1 (stereo not drawn)	-6.01%
